# Screening data from PubChem BioAssay.
# A selection: hits, their analogues and other compounds. The true share with any hit is near 1.9%.
# M4 ag = CHRM4 agonism in calcium assay. 360,000 tested, 0.14% active. P08173. activation, % at 3 µM. CHO-K1 hM4/Gqi5, Fluo-8 calcium fluorescence; vehicle 0%, full acetylcholine response 100%;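 active means activation above the run mean over all test wells plus 3 SD, cut at about 32% in these data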;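 further: peak over basal fluorescence ratio per well then scaled between controls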
# Target sequence (P08173 whole entry, looked up): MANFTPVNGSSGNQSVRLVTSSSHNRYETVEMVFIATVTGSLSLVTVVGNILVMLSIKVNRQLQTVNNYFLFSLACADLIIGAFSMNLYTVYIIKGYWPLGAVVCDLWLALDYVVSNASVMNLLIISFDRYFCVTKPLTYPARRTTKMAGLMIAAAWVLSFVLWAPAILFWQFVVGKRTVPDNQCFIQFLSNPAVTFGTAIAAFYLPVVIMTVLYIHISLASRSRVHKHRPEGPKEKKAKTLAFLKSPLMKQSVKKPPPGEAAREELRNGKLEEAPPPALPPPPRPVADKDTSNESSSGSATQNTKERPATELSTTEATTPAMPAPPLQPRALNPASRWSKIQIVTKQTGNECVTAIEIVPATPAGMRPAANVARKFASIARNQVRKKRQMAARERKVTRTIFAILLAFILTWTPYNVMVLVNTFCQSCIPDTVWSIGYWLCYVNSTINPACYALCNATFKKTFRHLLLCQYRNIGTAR
# M5 PAM = potentiates acetylcholine response at human M5 receptor | P08912 | CHO-K1 hM5, Fluo-8 calcium, ACh EC20 PAM; 0% = ACh EC20, 100% = ACh EC100 | activation, % at 3 µM | 360,000 tested, 0.3% active | AID 624038;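 active means activation above the run cutoff, the mean activation of all test compounds plus 3 SD, cut at about 18% in these data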
#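 Measured by: Fluo-8 calcium fluorescence; material: human M5 receptor in CHO-K1 cells; schedule: Post-acetylcholine fluorescence recording 140 s; benchmarks: low control EC20 acetylcholine (0%), high control EC100 acetylcholine (100%); read-out: Max/basal fluorescence ratio as % of EC20–EC100 ACh window; compound: single dose, 3 µM nominal final test concentration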
# M5 ag = agonists of human muscarinic M5 receptor (CHRM5). P08912. CHO-K1 hM5 cells, Fluo-8 calcium fluorescence; 0% DMSO wells, 100% maximal acetylcholine response. activation, % at 3 µM. 360,000 tested, 0.19% active. AID 624037;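 active means activation above the run's mean over test compounds plus 3 SD, cut at about 23% in these data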;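 further: signal is peak over basal fluorescence ratio across the kinetic read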
# CHRM4 PAM = positive allosteric modulators of human muscarinic M4 receptor; P08173; CHO-K1 hM4/Gqi5, Fluo-8 calcium fluorescence, ACh EC20; 0% = ACh EC20, 100% = maximal ACh; 360,000 tested, 0.4% active; AID 624126; activation, % at 3 µM;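 active means activation above its plate's cutoff, the mean activation of sample wells plus 3 SD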
# CHRM5 antagonist = antagonists of human muscarinic M5 receptor (CHRM5); P08912; CHO-hM5 cells, Fluo-8 calcium fluorescence, ACh EC80; inhibition, % at 3 µM; 360,000 tested, 0.59% active;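 active means inhibition above a per-plate cutoff, the mean of that plate's test compounds plus 3 SD, cut at about 27% in these data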
# M4 antag = antagonists of human muscarinic M4 receptor (CHRM4) | inhibition, % at 3 µM | AID 624125 | P08173 | 360,000 tested, 0.73% active | CHO-hM4 cells, ACh EC80, Fluo-8 calcium fluorescence;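 active means inhibition above its plate's cutoff, the mean inhibition of sample wells plus 3 SD, cut at about 27% in these data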
# Hits are given with their value; n = inactive.
SMILES,M4 ag,M5 PAM,M5 ag,CHRM4 PAM,CHRM5 antagonist,M4 antag
C[C@@H]1CN([C@@H](C)CO)C(=O)CCCn2nncc2CO[C@H]1CN(C)Cc1ccc2c(c1)OCCO2,n,n,n,n,n,n
CCC1(c2ccccc2)NC(=O)N(CC(=O)Nc2cc(S(=O)(=O)N3CCCCCC3)ccc2OC)C1=O (centres undefined),n,n,n,n,n,n
O=C(CCCN1CCOCC1)c1ccc2c(c1)OCCO2,n,n,n,n,n,n
C(=C\c1ccccc1)/CN1CCN(C(c2cccs2)c2nnnn2C2CCCC2)CC1 (centres undefined),n,n,n,n,30.7,n
CCc1nnc(NC(=O)CSc2nncc(=O)n2N)s1,n,24,n,n,n,n
CC(C)(C)n1nnnc1C(c1cccs1)N1CCN(Cc2ccccc2)CC1 (centres undefined),n,n,n,n,n,n
CC1(C)CC(CC(=O)O)(c2ccc(Cl)cc2)CCO1 (centres undefined),n,n,n,17.2,n,n
COc1ccccc1CN(C)C[C@@H]1OCc2cnnn2CCCC(=O)N([C@H](C)CO)C[C@H]1C,n,n,n,n,n,n
O=C(COC(=O)C1COc2ccccc2O1)NC(=O)Nc1ccc2c(c1)OCCO2 (centres undefined),n,n,n,23,n,n
CC(=O)NCC(=O)N(c1ccccc1)C1(C(=O)NC2CCCCC2)CCCCC1,n,20,n,n,n,n
O=C(NCc1ccccc1Cl)C(=O)NCC1OCCN1S(=O)(=O)c1ccc(F)cc1 (centres undefined),n,n,n,n,n,n
COc1cccc(CNC(=O)c2cc3c(c(-c4cccc(-c5cccc(C#N)c5)c4)n2)[C@H](CCO)N(S(=O)C(C)(C)C)C3)c1 (some centres undefined),n,n,n,n,n,n
O=C(Nc1cc(S(=O)(=O)N2CCCCC2)ccc1O)c1ccccc1NS(=O)(=O)c1ccc(F)cc1,n,n,n,n,n,n
COc1ccc(C(C(=O)Nc2c(C)cccc2C)n2c(=O)c(-c3ccco3)nc3ccccc32)cc1 (centres undefined),n,n,n,n,n,n
CN(C)C=Nc1c(Br)cc(Br)c2nonc12,n,n,23.7,n,n,n
CC(C)C[C@H](CO)N(Cc1ccccc1)S(=O)(=O)N(Cc1ccccc1)[C@@H](CO)CC(C)C,n,n,n,n,n,34
O=C(CC(=O)c1ccccc1)Nc1ccc([N+](=O)[O-])cc1,n,n,n,n,n,n
CCc1ccc(NC(=O)COc2cccc(-n3cnnn3)c2)cc1,n,n,n,n,n,n
O=C(COc1ccccc1Cl)Nc1ccc2c(c1)C(=O)NC2=O,n,n,n,n,n,n
CC(CCc1ccc(O)cc1)NCCC(c1ccccc1)c1ccccc1 (centres undefined),33.0,n,n,n,n,31.5
O=C(COc1ccc(-c2ccccc2)cc1)NNC(=O)NC1CCCCC1,n,n,n,n,n,87
COc1c(C)cc(C(=O)C2CCCN(S(=O)(=O)N(C)C)C2)cc1C (centres undefined),n,n,n,n,n,n
Cc1cc(C)n(S(=O)(=O)c2ccc(C(C)(C)C)cc2)n1,n,n,n,n,n,29.1
O=C(CCCN1CCC(c2ccccc2)C1)c1ccc2c(c1)OCCO2 (centres undefined),n,n,n,n,n,27
Cc1ccccc1NC1=NS(=O)(=O)c2ccccc21,n,n,n,n,n,n
O=[N+]([O-])c1cccc(COc2ccc(CN3CCOCC3)cc2)c1,n,n,n,n,n,n
Cc1ccc(NC(=O)c2cc([N+](=O)[O-])ccc2N2CCOCC2)cc1C,n,n,n,n,n,n
CCN(CC)c1ccc(C(=C2C=CC(=[N+](CC)CC)C=C2)c2ccc(N(CC)CC)cc2)cc1,n,n,n,n,36,43
N#CC1(CCCN2CCCCC2)c2ccccc2CCc2ccccc21,n,n,n,n,n,26
